Results from ChEMBL document CHEMBL1144780, “Synthesis and SAR of new pyrrolo[2,1-f][1,2,4]triazines as potent p38 alpha MAP kinase inhibitors” (Bioorg Med Chem Lett, 2008).

How the values were obtained:
[1] = molecular target: Mitogen-activated protein kinase 14 (Homo sapiens, UniProt Q16539); assay: Inhibition of p38alpha
Mus musculus = assay: Inhibition of LPS-induced TNFalpha production in BALB/c mouse at 10 mg/kg, po relative to control; assay type: functional
Method in brief: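 Female BALB/c mice, 6–8 weeks old, n = 8 per group, given 10 mg/kg by oral gavage in PEG 300; vehicle controls received PEG300 alone. LPS (E. coli O111:B4, 50 µg/kg) given ip 30 min after dosing. Blood taken 90 min after LPS and serum TNF-α measured by ELISA. Inhibition relative to vehicle, means SD, ANOVA.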

PBMC = assay: Inhibition of LPS-stimulated TNFalpha production in human PBMCs; assay type: functional, cell-based
Method in brief: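 PBMCs from heparinized healthy-volunteer blood isolated by Ficoll-Hypaque and resuspended at 5 × 10⁶/mL in RPMI with 10% FBS. Cells preincubated with compound for 5 min at rt, then stimulated with LPS (200 ng/mL stock) for 6 h at 37 °C. TNF-α in medium measured by ELISA. IC50 derived by linear regression.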

Mitogen-activated protein kinase 14, sequence (Q16539 whole entry): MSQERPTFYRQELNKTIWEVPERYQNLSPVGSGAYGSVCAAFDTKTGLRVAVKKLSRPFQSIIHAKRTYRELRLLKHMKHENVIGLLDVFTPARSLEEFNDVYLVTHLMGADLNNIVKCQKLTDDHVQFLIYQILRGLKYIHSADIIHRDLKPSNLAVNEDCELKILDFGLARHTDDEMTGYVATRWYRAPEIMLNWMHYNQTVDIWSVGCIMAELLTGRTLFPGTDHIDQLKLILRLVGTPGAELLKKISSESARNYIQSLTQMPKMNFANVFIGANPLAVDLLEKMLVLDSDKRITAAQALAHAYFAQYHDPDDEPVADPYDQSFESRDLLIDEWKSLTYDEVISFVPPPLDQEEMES

SMILES: CCNC(=O)c1cn2ncnc(Nc3cc(NC(=O)c4cccc(N5CCOCC5)c4)ccc3C)c2c1C
- Ki [1]: 0.98 nM
- inhibition in vivo at 10 mg/kg (Mus musculus): 84%
- IC50 (PBMC): 45 nM

SMILES: Cc1ccc(NC(=O)c2cc(F)cc(N3CCOCC3)c2)cc1Nc1ncnn2cc(C(=O)NCCN(C)C)c(C)c12
- IC50 [1]: 10 nM
- IC50 (PBMC): 18 nM

SMILES: Cc1ccc(NC(=O)c2cc(F)cc(N3CCOCC3)c2)cc1Nc1ncnn2cc(C(=O)NC(C)C)c(C)c12
- IC50 [1]: 5 nM
- IC50 (PBMC): 6 nM

SMILES: CCCNC(=O)c1cn2ncnc(Nc3cc(NC(=O)c4cc(F)cc(N5CCOCC5)c4)ccc3C)c2c1C
- IC50 [1]: 5 nM
- IC50 (PBMC): 4 nM

SMILES: CNC(=O)c1cn2ncnc(Nc3cc(NC(=O)c4cc(F)cc(N5CCOCC5)c4)ccc3C)c2c1C
- IC50 [1]: 4 nM
- IC50 (PBMC): 14 nM

SMILES: CCNC(=O)c1cn2ncnc(Nc3cc(NC(=O)c4cccc(-n5cccn5)c4)ccc3C)c2c1C
- IC50 [1]: 123 nM

SMILES: Cc1ccc(NC(=O)c2cccc(N3CCOCC3)c2)cc1Nc1ncnn2cc(C(=O)N[C@@H](C)c3ccccc3)c(C)c12
- inhibition in vivo at 10 mg/kg (Mus musculus): 87%
- IC50 (PBMC): 29 nM

SMILES: CCOC(=O)c1cn2ncnc(Nc3cc(NC(=O)c4cc(F)cc(N5CCOCC5)c4)ccc3C)c2c1C
- IC50 [1]: 2 nM
- IC50 (PBMC): 4 nM

SMILES: Cc1ccc(NC(=O)c2cc(F)cc(N3CCOCC3)c2)cc1Nc1ncnn2cc(C(=O)N[C@@H](C)c3ccccc3)c(C)c12
- Ki [1]: 0.54 nM
- IC50 (PBMC): 2 nM

SMILES: Cc1ccc(NC(=O)c2ccnc(N3CCOCC3)c2)cc1Nc1ncnn2cc(C(=O)N[C@@H](C)c3ccccc3)c(C)c12
- inhibition in vivo at 10 mg/kg (Mus musculus): 89%
- IC50 (PBMC): 43 nM

SMILES: CCNC(=O)c1cn2ncnc(Nc3cc(NC(=O)c4cccc(N5CCN(C)CC5)c4)ccc3C)c2c1C
- IC50 [1]: 924 nM

SMILES: COC[C@H](C)NC(=O)c1cn2ncnc(Nc3cc(NC(=O)c4cc(F)cc(N5CCOCC5)c4)ccc3C)c2c1C (stereo in doubt; 39)
- IC50 [1]: 2 nM
- IC50 (PBMC): 7 nM

SMILES: Cc1ccc(NC(=O)c2ccc(C#N)cc2)cc1Nc1ncnn2cc(C(=O)N[C@@H](C)c3ccccc3)c(C)c12
- Ki [1]: 3.4 nM
- IC50 (PBMC): 11 nM

SMILES: Cc1ccc(NC(=O)c2cc(F)cc(N3CCOCC3)c2)cc1Nc1ncnn2cc(C(N)=O)c(C)c12
- IC50 [1]: 3 nM
- IC50 (PBMC): 19 nM

SMILES: CCNC(=O)c1cn2ncnc(Nc3cc(NC(=O)c4cc(F)cc(N5CCOCC5)c4)ccc3C)c2c1C
- Ki [1]: 0.42 nM
- IC50 (PBMC): 2 nM

SMILES: COC[C@H](C)NC(=O)c1cn2ncnc(Nc3cc(NC(=O)c4cc(F)cc(N5CCOCC5)c4)ccc3C)c2c1C (stereo in doubt; 16)
- IC50 [1]: 2 nM

SMILES: Cc1ccc(NC(=O)c2cccc(C(F)(F)F)c2)cc1Nc1ncnn2cc(C(=O)N[C@@H](C)c3ccccc3)c(C)c12
- IC50 [1]: 32 nM
- IC50 (PBMC): 72 nM

SMILES: CCNC(=O)c1cn2ncnc(Nc3cc(NC(=O)c4ccc(C#N)cc4)ccc3C)c2c1C
- IC50 [1]: 23 nM
- IC50 (PBMC): 46 nM

SMILES: Cc1ccc(NC(=O)c2cc(F)cc(N3CCOCC3)c2)cc1Nc1ncnn2cc(C(=O)O)c(C)c12
- IC50 [1]: 1 nM
- IC50 (PBMC): > 1000 nM

SMILES: Cc1ccc(NC(=O)c2cc(C(F)(F)F)cc(C(F)(F)F)c2)cc1Nc1ncnn2cc(C(=O)N[C@@H](C)c3ccccc3)c(C)c12
- IC50 [1]: > 1000 nM

SMILES: Cc1cccc(C(=O)Nc2ccc(C)c(Nc3ncnn4cc(C(=O)N[C@@H](C)c5ccccc5)c(C)c34)c2)c1
- IC50 [1]: 94 nM
- IC50 (PBMC): 259 nM

SMILES: CCNC(=O)c1cn2ncnc(Nc3cc(NC(=O)c4cccc(N5CCCC5=O)c4)ccc3C)c2c1C
- IC50 [1]: 16 nM
- IC50 (PBMC): 633 nM

SMILES: CCNC(=O)c1cn2ncnc(Nc3cc(NC(=O)c4cccc(-n5ccnc5)c4)ccc3C)c2c1C
- IC50 [1]: 7 nM
- IC50 (PBMC): 126 nM

SMILES: COC[C@H](C)NC(=O)c1cn2ncnc(Nc3cc(NC(=O)c4ccc(C#N)cc4)ccc3C)c2c1C
- IC50 (PBMC): 65 nM

SMILES: Cc1ccc(NC(=O)c2ccncc2)cc1Nc1ncnn2cc(C(=O)N[C@@H](C)c3ccccc3)c(C)c12
- IC50 [1]: 14 nM
- IC50 (PBMC): 117 nM

SMILES: Cc1ccc(NC(=O)c2c(Cl)cccc2Cl)cc1Nc1ncnn2cc(C(=O)N[C@@H](C)c3ccccc3)c(C)c12
- IC50 [1]: > 1000 nM

SMILES: Cc1ccc(NC(=O)c2cc(F)cc(N3CCOCC3)c2)cc1Nc1ncnn2ccc(C)c12
- IC50 [1]: 27 nM
- IC50 (PBMC): 98 nM

SMILES: Cc1ccc(C(=O)Nc2ccc(C)c(Nc3ncnn4cc(C(=O)N[C@@H](C)c5ccccc5)c(C)c34)c2)cc1
- IC50 [1]: 13 nM
- IC50 (PBMC): 313 nM

SMILES: Cc1ccc(NC(=O)c2ccccc2)cc1Nc1ncnn2cc(C(=O)N[C@@H](C)c3ccccc3)c(C)c12
- IC50 [1]: 19 nM
- IC50 (PBMC): 52 nM

SMILES: CCNC(=O)c1cn2ncnc(Nc3cc(NC(=O)c4ccnc(N5CCOCC5)c4)ccc3C)c2c1C
- IC50 [1]: 2 nM
- IC50 (PBMC): 287 nM

SMILES: Cc1ccc(NC(=O)c2cc(F)cc(N3CCOCC3)c2)cc1Nc1ncnn2cc(C(=O)N[C@H](C)c3ccccc3)c(C)c12
- IC50 [1]: 23 nM
- IC50 (PBMC): 48 nM

SMILES: Cc1ccc(NC(=O)c2cc(F)cc(N3CCOCC3)c2)cc1Nc1ncnn2cc(C(=O)N(C)C)c(C)c12
- IC50 [1]: 63 nM
- IC50 (PBMC): 212 nM

SMILES: COC[C@H](C)NC(=O)c1cn2ncnc(Nc3cc(NC(=O)c4cccc(N5CCOCC5)c4)ccc3C)c2c1C
- IC50 [1]: 12 nM
- IC50 (PBMC): 29 nM
